Laboratory results published in ChEMBL document CHEMBL3352430, “4-Aminopyridyl-based CYP51 inhibitors as anti-Trypanosoma cruzi drug leads with improved pharmacokinetic profile and in vivo potency” (J Med Chem, 2014).
pEC50, pKd: −log10 of the molar value.

Tests used:
[1] = test system: Liver microsome; assay: Half life in human liver microsomes; format: ADME
[2] = test system: Liver; assay: Half life in mouse liver microsomes; format: ADME
[3] = test system: Trypanosoma cruzi; assay: Antitrypanosomal activity against Trypanosoma cruzi Y luc infected in mouse assessed as inhibition of parasitemia at 50 mg/kg, po bid in 20% Kolliphor administered for 4 consecutive days starting on day 3 of infection measured on day 7 post infection relative to vehicle-treated control; format: functional
How it was run: (§1)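 Female Swiss Webster mice, 8 weeks old, infected ip with 10^5 T. cruzi Y luc trypomastigotes. Only mice with detectable luminescence on day 3 were treated. Compound given by oral gavage bid for four days, as a suspension in 20% HPβCD or a solution in 20% Kolliphor, five mice per group. Vehicle group and benznidazole 50 mg/kg served as controls. On day 7, mice were injected ip with 150 mg/kg d-luciferin and imaged after 5 min under isoflurane. Percent inhibition calculated against untreated mice; two-tailed paired t test.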

[4] = test system: C2C12; assay: Cytotoxicity against mouse C2C12 cells up to 10 uM; format: cell-based
How it was run: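 Mouse C2C12 myoblasts infected with T. cruzi CA-I/72, then exposed at 24 h postinfection to compound at 10 μM down to 5 pM in 5-fold steps for 72 h at 37 °C. Cells fixed in paraformaldehyde, stained with DAPI and scored by automated imaging. Triplicate wells; uninfected and infected untreated wells as controls.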

[5] = test system: Heart; assay: Drug uptake in mouse heart at 50 mg/kg, po in 20% Kolliphor measured at 8 hrs post dose; format: ADME, organism-based; design: dose 50 mg/kg, route oral; settings: in vivo
How it was run: (§2)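 Female Swiss Webster mice, 8 weeks old, given a single 50 mg/kg oral gavage dose in 20% HPβCD or 20% Kolliphor. Tissues taken from three mice at 2 and 8 h post dose. Homogenized by probe sonication in PBS (1:4 w/v), protein precipitated with acetonitrile, and compound measured by LC-MS/MS in μM.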

[6] = test system: Trypanosoma cruzi; assay: Antitrypanosomal activity against Trypanosoma cruzi Y luc infected in mouse assessed as inhibition of parasitemia at 25 mg/kg, po bid in 20% Kolliphor administered for 4 consecutive days starting on day 3 of infection measured on day 7 post infection relative to vehicle-treated control; format: functional; how it was run: as §1
[7] = Drug uptake in mouse skeletal muscle at 50 mg/kg, po in 20% Kolliphor measured at 8 hrs post dose; format: ADME, organism-based, Muscle tissue; design: dose 50 mg/kg, route oral; settings: in vivo; how it was run: as §2
[8] = molecular target: Cytochrome P450 3A4 (Homo sapiens, UniProt P08684); assay: Inhibition of CYP3A4 in human liver microsomes at 1 uM; format: ADME
Cytochrome P450 3A4, sequence (P08684 whole entry): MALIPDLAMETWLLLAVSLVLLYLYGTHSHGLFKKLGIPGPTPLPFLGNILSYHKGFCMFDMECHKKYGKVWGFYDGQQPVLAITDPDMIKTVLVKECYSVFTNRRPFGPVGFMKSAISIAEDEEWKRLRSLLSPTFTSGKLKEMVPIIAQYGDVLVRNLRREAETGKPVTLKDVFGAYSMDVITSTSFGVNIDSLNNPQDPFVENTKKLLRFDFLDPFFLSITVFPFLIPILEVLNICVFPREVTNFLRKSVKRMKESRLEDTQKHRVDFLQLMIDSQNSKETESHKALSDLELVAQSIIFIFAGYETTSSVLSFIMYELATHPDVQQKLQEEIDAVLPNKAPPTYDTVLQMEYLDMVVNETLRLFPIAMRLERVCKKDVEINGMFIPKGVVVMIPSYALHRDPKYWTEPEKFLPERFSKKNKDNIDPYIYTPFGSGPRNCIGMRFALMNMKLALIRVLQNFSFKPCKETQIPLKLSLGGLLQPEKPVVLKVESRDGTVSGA

[9] = Drug uptake in mouse fat at 50 mg/kg, po in 20% HP-beta-CD measured at 8 hrs post dose; format: ADME, organism-based, Adipose tissue; design: dose 50 mg/kg, route oral; settings: in vivo; how it was run: as §2
[10] = test system: Intestine; assay: Drug uptake in mouse intestine at 50 mg/kg, po in 20% Kolliphor measured at 8 hrs post dose; format: ADME, organism-based; design: dose 50 mg/kg, route oral; settings: in vivo; how it was run: as §2
[11] = test system: Liver; assay: Drug uptake in mouse liver at 50 mg/kg, po in 20% Kolliphor measured at 8 hrs post dose; format: ADME, organism-based; design: dose 50 mg/kg, route oral; settings: in vivo; how it was run: as §2
[12] = Drug uptake in mouse fat at 50 mg/kg, po in 20% Kolliphor measured at 8 hrs post dose; format: ADME, organism-based, Adipose tissue; design: dose 50 mg/kg, route oral; settings: in vivo; how it was run: as §2
[13] = test system: Liver; assay: Drug uptake in mouse liver at 50 mg/kg, po in 20% HP-beta-CD measured at 8 hrs post dose; format: ADME, organism-based; design: dose 50 mg/kg, route oral; settings: in vivo; how it was run: as §2
[14] = test system: Liver microsome; assay: Half life in rat liver microsomes; format: ADME
[15] = test system: Trypanosoma cruzi; assay: Antitrypanosomal activity against Trypanosoma cruzi Y luc infected in mouse assessed as inhibition of parasitemia at 40 mg/kg, ip bid in 60% DMSO administered for 4 consecutive days starting on day 3 of infection measured on day 7 post infection relative to vehicle-treated control
[16] = molecular target: Cytochrome P450 2C9 (Homo sapiens, UniProt P11712); assay: Inhibition of CYP2C9 in human liver microsomes at 1 uM; format: ADME
Cytochrome P450 2C9, sequence (P11712 whole entry): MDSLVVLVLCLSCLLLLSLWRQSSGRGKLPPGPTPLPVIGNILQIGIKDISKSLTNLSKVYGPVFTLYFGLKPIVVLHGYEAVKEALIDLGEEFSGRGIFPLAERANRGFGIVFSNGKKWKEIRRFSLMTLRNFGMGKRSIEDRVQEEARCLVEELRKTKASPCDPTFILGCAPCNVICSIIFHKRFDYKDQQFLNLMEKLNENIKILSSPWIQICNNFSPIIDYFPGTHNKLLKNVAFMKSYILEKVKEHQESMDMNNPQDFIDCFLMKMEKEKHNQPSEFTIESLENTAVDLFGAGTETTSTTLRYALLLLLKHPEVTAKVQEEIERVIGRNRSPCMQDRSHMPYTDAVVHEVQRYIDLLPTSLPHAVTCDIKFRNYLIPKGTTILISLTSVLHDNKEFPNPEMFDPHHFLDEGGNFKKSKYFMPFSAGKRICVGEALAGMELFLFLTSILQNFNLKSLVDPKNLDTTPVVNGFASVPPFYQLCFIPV

[17] = test system: Trypanosoma cruzi; assay: Antitrypanosomal activity against Trypanosoma cruzi amastigotes infected in mouse C2C12 cells after 72 hrs by DAPI staining method; format: functional, organism-based; settings: C2C12, 72 h
[18] = molecular target: T1, Cytochrome P450 1A2 (Homo sapiens, UniProt P05177); assay: Inhibition of CYP1A2 in human liver microsomes at 1 uM; format: ADME
T1 sequence (P05177 whole entry): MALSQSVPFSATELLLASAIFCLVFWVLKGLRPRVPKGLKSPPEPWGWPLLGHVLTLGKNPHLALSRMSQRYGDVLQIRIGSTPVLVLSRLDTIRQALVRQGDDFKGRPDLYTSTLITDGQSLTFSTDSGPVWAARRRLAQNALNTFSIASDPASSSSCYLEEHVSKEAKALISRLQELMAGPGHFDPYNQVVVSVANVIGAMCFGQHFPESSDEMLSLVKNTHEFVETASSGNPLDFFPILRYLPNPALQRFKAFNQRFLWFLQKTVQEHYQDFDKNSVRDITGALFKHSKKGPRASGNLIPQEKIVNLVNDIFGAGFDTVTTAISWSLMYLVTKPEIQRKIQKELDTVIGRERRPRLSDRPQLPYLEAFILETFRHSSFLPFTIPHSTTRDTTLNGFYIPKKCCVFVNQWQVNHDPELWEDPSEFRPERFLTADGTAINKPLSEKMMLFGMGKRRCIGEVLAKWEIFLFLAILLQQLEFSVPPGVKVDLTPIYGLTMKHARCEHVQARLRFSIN

[19] = molecular target: Sterol 14-alpha demethylase (Trypanosoma cruzi (strain CL Brener), UniProt Q7Z1V1); assay: Binding affinity to Trypanosoma cruzi CYP51 by UV-vis titration method; settings: read-out: Kd(app)
Sterol 14-alpha demethylase, sequence (Q7Z1V1 whole entry): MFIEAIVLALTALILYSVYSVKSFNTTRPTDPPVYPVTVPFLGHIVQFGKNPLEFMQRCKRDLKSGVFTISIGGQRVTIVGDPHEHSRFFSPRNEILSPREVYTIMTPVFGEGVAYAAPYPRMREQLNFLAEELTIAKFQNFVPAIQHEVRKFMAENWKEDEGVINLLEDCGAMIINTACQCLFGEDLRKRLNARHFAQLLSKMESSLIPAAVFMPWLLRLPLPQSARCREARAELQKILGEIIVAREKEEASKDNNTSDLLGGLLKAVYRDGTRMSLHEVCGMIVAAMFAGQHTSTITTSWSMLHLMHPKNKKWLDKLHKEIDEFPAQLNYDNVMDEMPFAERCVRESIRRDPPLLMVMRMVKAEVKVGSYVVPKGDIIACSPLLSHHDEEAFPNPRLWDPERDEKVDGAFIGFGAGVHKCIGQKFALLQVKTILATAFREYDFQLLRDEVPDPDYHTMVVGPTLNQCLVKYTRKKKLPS

[20] = test system: Lung; assay: Drug uptake in mouse lung at 50 mg/kg, po in 20% Kolliphor measured at 8 hrs post dose; format: ADME, organism-based; design: dose 50 mg/kg, route oral; settings: in vivo; how it was run: as §2
[21] = test system: Intestine; assay: Drug uptake in mouse intestine at 50 mg/kg, po in 20% HP-beta-CD measured at 8 hrs post dose; format: ADME, organism-based; design: dose 50 mg/kg, route oral; settings: in vivo; how it was run: as §2
[22] = test system: Lung; assay: Drug uptake in mouse lung at 50 mg/kg, po in 20% HP-beta-CD measured at 8 hrs post dose; format: ADME, organism-based; design: dose 50 mg/kg, route oral; settings: in vivo; how it was run: as §2
[23] = test system: Heart; assay: Drug uptake in mouse heart at 50 mg/kg, po in 20% HP-beta-CD measured at 8 hrs post dose; format: ADME, organism-based; design: dose 50 mg/kg, route oral; settings: in vivo; how it was run: as §2
[24] = molecular target: Cytochrome P450 2D6 (Homo sapiens, UniProt P10635); assay: Inhibition of CYP2D6 in human liver microsomes at 1 uM; format: ADME
Cytochrome P450 2D6, sequence (P10635 whole entry): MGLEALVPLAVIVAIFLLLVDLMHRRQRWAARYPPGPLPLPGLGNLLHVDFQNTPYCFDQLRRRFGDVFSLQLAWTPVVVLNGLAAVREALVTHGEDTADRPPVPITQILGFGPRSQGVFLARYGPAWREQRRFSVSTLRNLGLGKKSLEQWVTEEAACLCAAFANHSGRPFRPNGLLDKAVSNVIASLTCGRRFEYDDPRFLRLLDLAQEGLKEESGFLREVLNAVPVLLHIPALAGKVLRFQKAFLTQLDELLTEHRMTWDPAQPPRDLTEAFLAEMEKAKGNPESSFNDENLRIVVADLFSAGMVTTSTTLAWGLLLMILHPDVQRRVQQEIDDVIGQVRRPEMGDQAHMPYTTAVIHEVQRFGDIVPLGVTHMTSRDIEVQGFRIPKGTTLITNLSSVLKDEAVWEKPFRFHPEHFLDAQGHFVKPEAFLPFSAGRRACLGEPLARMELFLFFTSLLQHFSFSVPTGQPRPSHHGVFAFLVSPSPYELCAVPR

[25] = Drug uptake in mouse skeletal muscle at 50 mg/kg, po in 20% HP-beta-CD measured at 8 hrs post dose; format: ADME, organism-based, Muscle tissue; design: dose 50 mg/kg, route oral; settings: in vivo; how it was run: as §2
[26] = Clearance in mouse at 50 mg/kg, po in 20% Kolliphor; format: ADME, organism-based; design: dose 50 mg/kg, route oral; settings: in vivo
How it was run: (§3)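 Female Swiss Webster mice, 8 weeks old, given one oral gavage dose of 50 mg/kg as a 10 mg/mL preparation in the named vehicle (20% HPβCD suspension or 20% Kolliphor). Plasma sampled at about 0.25, 0.5, 1, 2, 4, 6, 8, 12 and 24 h, n = 3 per time point. Protein precipitated with 5 volumes acetonitrile, filtered, then LC-MS/MS. Values are averages of three mice.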

[27] = AUClast in mouse at 50 mg/kg, po in 20% Kolliphor; format: ADME, organism-based; design: time 0 - last, dose 50 mg/kg, route oral; settings: plasma; how it was run: as §3
[28] = Cmax in mouse at 50 mg/kg, po in 20% Kolliphor; format: ADME, organism-based; design: dose 50 mg/kg, route oral; settings: in vivo; how it was run: as §3
[29] = Tmax in mouse at 50 mg/kg, po in 20% Kolliphor; format: ADME, organism-based; design: dose 50 mg/kg, route oral; settings: in vivo; how it was run: as §3
[30] = Half life in mouse at 50 mg/kg, po in 20% Kolliphor; format: ADME, organism-based; design: dose 50 mg/kg, route oral; settings: in vivo; how it was run: as §3

Compound | t1/2 [1] | t1/2 [2] | inhibition in vivo at 50 mg/kg [3] | Activity [4] | Drug uptake [5] | inhibition in vivo at 25 mg/kg [6] | Drug uptake [7] | Drug uptake [9] | Drug uptake [10] | Drug uptake [11] | Drug uptake [12] | Drug uptake [13] | t1/2 [14] | inhibition in vivo at 40 mg/kg [15] | Drug uptake [20] | Drug uptake [21] | Drug uptake [22] | Drug uptake [23] | Drug uptake [25] | other results
O=C(N[C@H](Cc1c[nH]c2ccccc12)C(=O)Nc1ccncc1)c1ccc(-c2cccc(C(F)(F)F)c2)cc1F | 33 min | 51 min | 99.2% | Non-toxic | Active | 74.7% | Active | Active | Active | Active | Active | Active | 31 min | 98.5% | Active | Active | Active | Active | Active | inhibition (INH) [8]: 7%; inhibition (INH) [16]: 92%; pEC50 [17]: 7.41; inhibition (INH) [18]: -16%; pKd [19]: 7.10; inhibition (INH) [24]: 14%
O=C(N[C@H](Cc1c[nH]c2ccccc12)C(=O)Nc1ccncc1)c1ccc(-c2cc(F)ccc2F)cc1F | – | – | – | Non-toxic | Active | 72.2% | Active | Active | Active | Active | Active | Active | – | 35.4% | Active | Active | Active | Active | Active | –
O=C(N[C@H](Cc1c[nH]c2ccccc12)C(=O)Nc1ccncc1)c1ccc(-c2ccc(OCc3ccc(F)cc3)c(F)c2)cc1F | 15 min | 67 min | – | Non-toxic | Active | 75.6% | Active | Active | Active | Active | Active | Active | 39 min | 96.9% | Active | Active | Active | Active | Active | –
O=C(N[C@H](Cc1c[nH]c2ccccc12)C(=O)Nc1ccncc1)c1ccc(-c2cccc(F)c2)cc1F | – | – | 71.3% | Non-toxic | Active | 47.4% | Active | Active | Active | Active | Active | Active | 20 min | 51.6% | Active | Active | Active | Active | Active | –
CC(=O)N1CCN(c2ccc(C(=O)N[C@H](Cc3c[nH]c4ccccc34)C(=O)Nc3ccncc3)c(F)c2)CC1 | 64 min | 13 min | – | Non-toxic | Active | – | Active | Active | Active | Active | Active | Active | 18 min | 52% | Active | Active | Active | Active | Active | –
O=C(N[C@H](Cc1c[nH]c2ccccc12)C(=O)Nc1ccncc1)c1ccc(-c2ccc(F)c(F)c2)cc1F | – | – | 78.5% | Non-toxic | Active | 41.5% | Active | Active | Active | Active | Active | Active | – | 83.6% | Active | Active | Active | Active | Active | CL/F [26]: 53.8 mL/min/kg; AUC(0-t) [27]: 32.5 µM·h; Cmax [28]: 3.71 µM; Tmax [29]: 120 min; half-life [30]: 197 min
O=C(N[C@H](Cc1c[nH]c2ccccc12)C(=O)Nc1ccncc1)c1ccc(N2CCN(c3cccc(Cl)c3)CC2)cc1F | – | 33 min | 97.6% | Non-toxic | Active | 73.6% | Active | Active | Active | Active | Active | Active | 21 min | – | Active | Active | Active | Active | Active | –
